The results in this text go back to ChEMBL document CHEMBL3739420, “Benzoxazolone Carboxamides as Potent Acid Ceramidase Inhibitors: Synthesis and Structure-Activity Relationship (SAR) Studies” (J Med Chem, 2015).

In series [1] the target is T1, Acid ceramidase (Homo sapiens, UniProt Q13510).
T1 sequence (Q13510 whole entry): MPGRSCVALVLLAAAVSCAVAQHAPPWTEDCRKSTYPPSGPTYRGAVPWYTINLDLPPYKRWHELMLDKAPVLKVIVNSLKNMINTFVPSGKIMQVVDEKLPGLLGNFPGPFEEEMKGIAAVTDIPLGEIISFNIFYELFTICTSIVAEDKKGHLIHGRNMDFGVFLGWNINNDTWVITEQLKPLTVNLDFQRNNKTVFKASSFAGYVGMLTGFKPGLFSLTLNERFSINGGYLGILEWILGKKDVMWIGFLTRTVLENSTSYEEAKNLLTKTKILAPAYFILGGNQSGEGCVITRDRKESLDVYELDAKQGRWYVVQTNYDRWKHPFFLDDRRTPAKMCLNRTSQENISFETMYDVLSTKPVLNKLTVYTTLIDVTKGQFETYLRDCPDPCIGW
The experiment in a line: Inhibition of recombinant human acid ceramidase expressed in HEK293 cells using N-[(1S,2R)-2-hydroxy-1-(hydroxymethyl)-4-(2-oxochromen-7-yl)-oxybutyl]dodecanamide substrate preincubated for 10 mins. The format is cell-based. The method, boiled down: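 AC-enriched lysosomal lysate from HEK293 cells stably expressing human AC, preincubated 10 min with compound. Coumarin-linked dodecanamide substrate then added at 5 μM final and incubated 3 h at 37 °C. Reaction stopped with MeOH, then NaIO4 at pH 10.6 for 2 h at 37 °C in the dark; umbelliferone fluorescence read at 355/460 nm. IC50 from nonlinear regression; mean of ≥2 determinations.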

Series [2] in a line: Chemical stability in AC assay buffer at 10 uM at pH 4.5 under shaking by UPLC method. The format is physicochemical. To be noted: pH 4.5, 10 µM.
Series [3] is described as follows: Stability in 1 % DMSO containing phosphate-buffered solution assessed as half life at 10 uM at pH 7.4 under shaking by UPLC method. The format is physicochemical. The conditions noted are these: for half-life at 10 µM: phosphate-buffered solution, pH 7.4; for t1/2: buffer, pH 7.4, 10 µM. The method, boiled down:
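Compound incubated at 10 μM in PBS pH 7.4; half-life derived by fitting the decay profile.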

In series [4] the target is T2, Acid ceramidase (Homo sapiens) (UniProt Q13510).
T2 sequence (whole entry): T1 sequence (Q13510 whole entry)
Nature of the series: Inhibition of recombinant human acid ceramidase expressed in HEK293 cells at 5 uM using N-[(1S,2R)-2-hydroxy-1-(hydroxymethyl)-4-(2-oxochromen-7-yl)-oxybutyl]dodecanamide substrate preincubated for 10 mins. The format is cell-based.

For series [5], the system named is Mus musculus. The experiment in a line: Inhibition of acid ceramidase in C57BL/6 mouse cerebral cortex at 10 mg/kg, ip after 24 hrs by bicinchoninic acid based protein assay. The format is functional, organism-based. Put shortly:
(§1)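 Male C57BL/6 mice dosed ip at 10 mg/kg in 15% PEG/15% Tween-80/70% saline; lung and cerebral cortex collected 30 min–24 h after dosing. Lysosomal extracts were prepared by sonication and differential centrifugation, then incubated at pH 4.5 with 50 μM C12-ceramide for 1 h at 37 °C. Lauric acid product measured by UPLC–MS with an internal standard; activity expressed as % of vehicle; n = 6.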

For series [6], the system named is Mus musculus. The experiment in a line: Inhibition of acid ceramidase in C57BL/6 mouse lung at 10 mg/kg, ip after 24 hrs by bicinchoninic acid based protein assay. The format is functional, organism-based. Put shortly:
as §1

Series [7] has as its system Mus musculus. Nature of the series: Inhibition of acid ceramidase in C57BL/6 mouse lung assessed as increase in ceramide level at 10 mg/kg, ip upto 6 hrs by LC-MS method. The format is functional, organism-based.
The test system of series [8] is Mus musculus. The experiment in a line: Inhibition of acid ceramidase in C57BL/6 mouse lung assessed as increase in dihydroceramide level at 10 mg/kg, ip upto 6 hrs by LC-MS method. The format is functional, organism-based.
The test system of series [9] is Mus musculus. The experiment in a line: Inhibition of acid ceramidase in C57BL/6 mouse lung assessed as decrease in sphingosine level at 10 mg/kg, ip after 3 hrs by LC-MS method. The format is functional, organism-based.
For series [10], the system named is Mus musculus. Nature of the series: Inhibition of acid ceramidase in C57BL/6 mouse lung assessed as decrease in sphingosine-1-phosphate level at 10 mg/kg, ip after 3 hrs by LC-MS method. The format is functional, organism-based.
The subject of series [11] is Mus musculus. The experiment in a line: Inhibition of acid ceramidase in C57BL/6 mouse cerebral cortex assessed as changes in sphingolipid level at 10 mg/kg, ip by LC-MS method. The format is functional, organism-based.

The source made the active and inactive calls.

One may read the IC50 as the midpoint of a concentration-inhibition curve. As to `O=C(NCCCCc1ccccc1)n1c(=O)oc2ccc(F)cc21`, the IC50 in series [1] (read-out: IC50) was 12 nM. Take `O=C(NCCCCc1ccccc1)n1c(=O)oc2cc([N+](=O)[O-])ccc21`: the Stability entry in series [2] is given as “Stable”. One may read the half-life as the time needed for the level to fall by half in the phase considered. Regarding `O=C(NCCCCc1ccccc1)n1c(=O)oc2ccc(-c3ccc(F)cc3)cc21`, the half-life at 10 µM in [3] is more than 300 min. Take `O=C(c1ccc(Cl)cc1)c1ccc2c(c1)oc(=O)n2C(=O)NCCCCc1ccccc1`: the Stability result in series [2] is “Stable”. Besides, the half-life at 10 µM in series [3] is 274 min. As to `O=C(c1ccccc1)c1ccc2oc(=O)n(C(=O)NCCCCc3ccccc3)c2c1`, the IC50 in series [1] (read-out: IC50) was determined as 24 nM.

In the case of `O=C(NCCCCc1ccc2ccccc2c1)n1c(=O)oc2ccccc21`, the IC50 in [1] (read-out: IC50) came to 71 nM. With `O=C(NCCSCc1ccccc1)n1c(=O)oc2ccccc21`, the IC50 in [1] (read-out: IC50) stood at 65 nM. Regarding `O=C(NCCCCc1ccccc1)n1c(=O)oc2cc(-c3ccccc3)ccc21`, the half-life at 10 µM in series [3] is more than 300 min. With `O=C(NCCCCc1ccccc1)n1c(=O)oc2cc(-c3ccc(F)cc3)ccc21`, the half-life at 10 µM in [3] was more than 300 min. As to `O=C(NCCCCc1ccccc1)n1c(=O)oc2cc(F)ccc21`, the IC50 in series [1] (read-out: IC50) was 31 nM. `O=C(NCCCCc1ccccc1)n1c(=O)oc2cc(Br)ccc21`: the IC50 in series [1] (hek293, read-out: IC50) amounted to 31 nM. In addition, in [3], the t1/2 was found to be 24 min. In the case of `O=C(NCCCCc1ccccc1)n1c(=O)oc2ccc(C(F)(F)F)cc21`, the IC50 in series [1] (read-out: IC50) is 18 nM. On to `O=C(c1ccccc1)c1ccc2c(c1)oc(=O)n2C(=O)NCCCCc1ccccc1`, for which the Stability result in series [2] is given as “Stable”. For the same compound, in series [3], the half-life at 10 µM is 98 min. For the compound `O=C(NCCCCc1ccccc1)n1c(=O)oc2ccccc21`, the t1/2 in [3] stood at 45 min. As to `O=C(NCCOCc1ccccc1)n1c(=O)oc2ccccc21`, the IC50 in series [1] (read-out: IC50) is 649 nM. In the case of `CN(CCNC(=O)n1c(=O)oc2ccccc21)Cc1ccccc1`, the inhibition entry in series [4] was “inactive”. With `O=C(NCCCCc1ccccc1)n1c(=O)oc2cc(Cl)c(Cl)cc21`, the half-life at 10 µM in series [3] turned out to be 55 min. Take `O=C(NCCCCCCc1ccccc1)n1c(=O)oc2ccccc21`: the concentration for half-maximal inhibition (IC50) in series [1] (read-out: IC50) was 51 nM. As to `O=C(NCCCCc1cccs1)n1c(=O)oc2ccccc21`, in [1] (read-out: IC50), the IC50 came out at 37 nM. On to `O=C(NCCCCc1ccccc1)n1c(=O)oc2cc(Cl)ccc21`, for which, in series [2], the Stability result is on record as “Stable”. In addition, the half-life at 10 µM in [3] turned out to be 58 min. In addition, the inhibition result in series [5], in series [6], in [7], in series [8], in series [9] and in [10] was “Active” in each case. In series [11], the inhibition entry was “inactive”. In the case of `O=C(NCCCCc1ccccc1)n1c(=O)oc2cccc(Br)c21`, the IC50 result in [1] (hek293) was “ND(Unstable)”. For `COc1ccc(-c2ccc3oc(=O)n(C(=O)NCCCCc4ccccc4)c3c2)cc1`, the IC50 in [1] (read-out: IC50) was 67 nM. The half-life at 10 µM in series [3] worked out at 176 min. Consider `Cc1cccc2oc(=O)n(C(=O)NCCCCc3ccccc3)c12`, for which the IC50 result in series [1] (hek293) is recorded as “ND(Unstable)”.

As for `COc1ccc(-c2ccc3c(c2)oc(=O)n3C(=O)NCCCCc2ccccc2)cc1`, the half-life at 10 µM in series [3] came to 132 min. As to `Cc1ccc(CCCCNC(=O)n2c(=O)oc3ccccc32)cc1`, the IC50 in series [1] (read-out: IC50) was found to be 25 nM. Turning to `O=C(NCCCCc1ccc([N+](=O)[O-])cc1)n1c(=O)oc2ccccc21`, the IC50 in series [1] (read-out: IC50) is 312 nM. On to `O=C(NCCCCc1ccccc1)n1c(=O)oc2ccc([N+](=O)[O-])cc21`, for which, in series [2], the Stability entry was “Stable”. For the compound `O=C(NCCCCc1ccccc1)n1c(=O)oc2c(-c3ccccc3)cccc21`, the half-life at 10 µM in series [3] is more than 300 min.

As for `O=C(NCCCCc1ccccc1)n1c(=O)oc2ccc(Cl)cc21`, the IC50 in [1] (read-out: IC50) worked out at 15 nM. Take `O=C(NCCCCc1ccccc1)n1c(=O)oc2ccc(-c3ccccc3)cc21`: the IC50 in series [1] (read-out: IC50) stood at 42 nM. For the same compound, the Stability entry in series [2] was “Stable”. In addition, the half-life at 10 µM in series [3] worked out at 296 min. Take `O=C(NCCc1ccccc1)n1c(=O)oc2ccccc21`: the IC50 in series [1] (read-out: IC50) worked out at 121 nM.

For `O=C(NCCCCc1ccccc1)n1c(=O)oc2cccc(-c3ccccc3)c21`, in series [3], the half-life at 10 µM was found to be 7 min.
